From ChEMBL document CHEMBL1135024, “Studies toward the discovery of the next generation of antidepressants. Part 2: incorporating a 5-HT(1A) antagonist component into a class of serotonin reuptake inhibitors” (Bioorg Med Chem Lett, 2002)

Assays:
[1] = target: T1, 5-hydroxytryptamine receptor 1A (Homo sapiens) (UniProt P08908); test: In vitro agonist activity at the 5-hydroxytryptamine 1A receptor; assay type: functional
T1 sequence (whole entry): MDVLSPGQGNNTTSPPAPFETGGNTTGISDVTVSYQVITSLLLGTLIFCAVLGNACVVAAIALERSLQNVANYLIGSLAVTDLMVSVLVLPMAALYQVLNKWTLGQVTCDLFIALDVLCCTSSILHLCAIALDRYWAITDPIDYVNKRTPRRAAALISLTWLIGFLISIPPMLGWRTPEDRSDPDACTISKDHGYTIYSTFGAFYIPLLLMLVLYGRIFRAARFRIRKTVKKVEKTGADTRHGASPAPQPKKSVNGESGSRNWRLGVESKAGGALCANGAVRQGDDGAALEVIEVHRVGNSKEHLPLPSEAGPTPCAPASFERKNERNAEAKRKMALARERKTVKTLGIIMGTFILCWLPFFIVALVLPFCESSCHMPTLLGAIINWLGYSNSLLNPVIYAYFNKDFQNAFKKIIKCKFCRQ

[2] = target: Sodium-dependent serotonin transporter (Homo sapiens, UniProt P31645); test: Affinity for HC Serotonin transporter determined in vitro by incubating compound and [3H]5-HT with human carcinoma (Jar cells), previously treated with staurosporine; assay type: cell-based
In short: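 Read-out is specific [³H]-5-HT uptake into Jar human carcinoma cells pretreated with staurosporine to enhance transporter expression, after incubation with the test compound.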

[3] = target: T2, 5-hydroxytryptamine receptor 1A (Homo sapiens, UniProt P08908); test: Antagonism of 5-hydroxytryptamine 1A receptor determined in vitro; assay type: functional
T2 sequence (P08908 whole entry): T1 sequence (whole entry)

[4] = target: Sodium-dependent serotonin transporter (Rattus norvegicus, UniProt P31652); test: Affinity for RB Serotonin transporter was determined in vitro by incubating compound
In short: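 Radioligand binding to the 5-HT transporter with [³H]-paroxetine. Ki values are the mean of 2–3 experiments, each run in triplicate at six concentrations. 95% confidence limits were generally within 15% of the mean.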

[5] = target: T1, 5-hydroxytryptamine receptor 1A (Homo sapiens); test: Agonist activity at the 5-hydroxytryptamine 1A receptor was determined in vitro using a [35S]GTP-gamma-S,; assay type: functional
[6] = target: T3, Adrenergic receptor alpha-1 (Rattus norvegicus, UniProt P15823+P23944+P43140); test: In vitro binding affinity towards Alpha-1 adrenergic receptor was determined by the displacement of [3H]prazosin; assay type: protein assay
T3 sequence (P15823 whole entry): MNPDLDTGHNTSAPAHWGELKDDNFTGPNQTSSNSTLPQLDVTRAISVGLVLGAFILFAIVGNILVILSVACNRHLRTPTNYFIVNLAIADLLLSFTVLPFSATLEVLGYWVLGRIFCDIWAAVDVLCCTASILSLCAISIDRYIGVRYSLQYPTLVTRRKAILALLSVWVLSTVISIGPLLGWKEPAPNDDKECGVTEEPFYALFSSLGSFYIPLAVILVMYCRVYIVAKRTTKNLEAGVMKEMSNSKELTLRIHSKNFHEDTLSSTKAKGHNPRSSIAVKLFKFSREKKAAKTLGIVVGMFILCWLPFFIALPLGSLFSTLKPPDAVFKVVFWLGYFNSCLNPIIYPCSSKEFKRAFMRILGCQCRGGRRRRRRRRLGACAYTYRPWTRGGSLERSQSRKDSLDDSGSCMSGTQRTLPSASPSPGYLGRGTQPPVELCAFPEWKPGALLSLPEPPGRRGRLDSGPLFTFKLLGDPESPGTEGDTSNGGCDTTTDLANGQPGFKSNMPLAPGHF
T3 sequence (P23944 whole entry): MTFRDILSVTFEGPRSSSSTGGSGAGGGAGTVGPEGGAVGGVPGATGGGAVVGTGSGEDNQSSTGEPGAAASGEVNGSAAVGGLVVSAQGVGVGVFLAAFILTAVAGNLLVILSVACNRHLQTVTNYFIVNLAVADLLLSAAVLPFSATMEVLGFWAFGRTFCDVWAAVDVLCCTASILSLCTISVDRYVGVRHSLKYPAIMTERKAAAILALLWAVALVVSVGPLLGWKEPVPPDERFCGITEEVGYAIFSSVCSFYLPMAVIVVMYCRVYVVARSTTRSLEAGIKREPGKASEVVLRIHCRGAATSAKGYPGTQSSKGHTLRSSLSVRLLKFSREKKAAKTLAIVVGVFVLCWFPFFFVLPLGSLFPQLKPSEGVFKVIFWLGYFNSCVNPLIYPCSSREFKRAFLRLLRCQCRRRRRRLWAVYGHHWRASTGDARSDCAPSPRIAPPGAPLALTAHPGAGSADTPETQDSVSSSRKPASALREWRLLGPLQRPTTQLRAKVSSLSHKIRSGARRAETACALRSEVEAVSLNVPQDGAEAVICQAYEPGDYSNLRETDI
T3 sequence (P43140 whole entry): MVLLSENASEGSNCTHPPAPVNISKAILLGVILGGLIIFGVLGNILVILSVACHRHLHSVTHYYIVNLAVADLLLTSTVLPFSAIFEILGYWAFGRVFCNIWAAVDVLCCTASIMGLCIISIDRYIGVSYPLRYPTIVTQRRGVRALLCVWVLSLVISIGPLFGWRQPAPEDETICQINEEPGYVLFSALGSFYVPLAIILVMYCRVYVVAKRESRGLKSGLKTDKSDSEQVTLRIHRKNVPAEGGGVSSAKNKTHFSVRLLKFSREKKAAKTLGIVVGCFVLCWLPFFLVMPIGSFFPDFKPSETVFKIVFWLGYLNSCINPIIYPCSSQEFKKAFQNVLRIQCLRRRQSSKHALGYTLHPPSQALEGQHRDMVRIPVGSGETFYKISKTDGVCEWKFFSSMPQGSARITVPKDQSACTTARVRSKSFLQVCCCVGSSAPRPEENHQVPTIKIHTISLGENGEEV
In short: (§1)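 Displacement binding: [³H]-prazosin for α1 and [³H]-8-OH-DPAT for human 5-HT1A. Ki values are the mean of 2–3 experiments at six concentrations, each in triplicate. 95% confidence limits were generally within 15% of the mean.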

[7] = target: T2, 5-hydroxytryptamine receptor 1A; test: Antagonism of 5-hydroxytryptamine 1A receptor was determined in vitro using a [35S]GTP-gamma-S,; assay type: functional
[8] = target: T2, 5-hydroxytryptamine receptor 1A; test: Antagonism at the 5-hydroxytryptamine 1A receptor in vitro; assay type: functional
[9] = target: T2, 5-hydroxytryptamine receptor 1A; test: Antagonism at the 5-hydroxytryptamine 1A receptor was determined in vitro using a [35S]GTP-gamma-S,; assay type: functional
[10] = target: T1, 5-hydroxytryptamine receptor 1A (Homo sapiens); test: Agonist activity at the 5-hydroxytryptamine 1A receptor determined in vitro using a [35S]GTP-gamma-S,; assay type: functional
[11] = target: T2, 5-hydroxytryptamine receptor 1A; test: In vitro binding affinity towards Human 5-hydroxytryptamine 1A receptor by the displacement of [3H]8-OH-DPAT; assay type: single protein; in short: as §1

Sodium-dependent serotonin transporter (Rattus norvegicus, UniProt P31652), sequence (P31652 whole entry): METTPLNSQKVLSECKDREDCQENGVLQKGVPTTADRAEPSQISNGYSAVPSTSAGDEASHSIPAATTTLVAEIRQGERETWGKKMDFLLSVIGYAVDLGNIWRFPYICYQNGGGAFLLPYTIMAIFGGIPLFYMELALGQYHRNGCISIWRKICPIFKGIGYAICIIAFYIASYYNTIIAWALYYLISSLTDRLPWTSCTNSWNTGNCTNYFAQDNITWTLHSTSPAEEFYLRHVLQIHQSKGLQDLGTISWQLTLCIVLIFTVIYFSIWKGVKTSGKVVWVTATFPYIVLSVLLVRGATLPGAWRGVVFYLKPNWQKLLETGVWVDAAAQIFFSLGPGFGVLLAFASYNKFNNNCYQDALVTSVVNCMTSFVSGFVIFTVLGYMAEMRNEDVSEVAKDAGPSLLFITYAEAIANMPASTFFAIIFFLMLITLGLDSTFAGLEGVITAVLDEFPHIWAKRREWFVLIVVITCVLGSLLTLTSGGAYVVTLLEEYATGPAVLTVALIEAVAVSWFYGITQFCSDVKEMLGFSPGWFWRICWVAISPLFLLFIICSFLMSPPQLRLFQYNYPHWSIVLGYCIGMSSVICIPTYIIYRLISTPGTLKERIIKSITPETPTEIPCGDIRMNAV
Sodium-dependent serotonin transporter (Homo sapiens, UniProt P31645), sequence (P31645 whole entry): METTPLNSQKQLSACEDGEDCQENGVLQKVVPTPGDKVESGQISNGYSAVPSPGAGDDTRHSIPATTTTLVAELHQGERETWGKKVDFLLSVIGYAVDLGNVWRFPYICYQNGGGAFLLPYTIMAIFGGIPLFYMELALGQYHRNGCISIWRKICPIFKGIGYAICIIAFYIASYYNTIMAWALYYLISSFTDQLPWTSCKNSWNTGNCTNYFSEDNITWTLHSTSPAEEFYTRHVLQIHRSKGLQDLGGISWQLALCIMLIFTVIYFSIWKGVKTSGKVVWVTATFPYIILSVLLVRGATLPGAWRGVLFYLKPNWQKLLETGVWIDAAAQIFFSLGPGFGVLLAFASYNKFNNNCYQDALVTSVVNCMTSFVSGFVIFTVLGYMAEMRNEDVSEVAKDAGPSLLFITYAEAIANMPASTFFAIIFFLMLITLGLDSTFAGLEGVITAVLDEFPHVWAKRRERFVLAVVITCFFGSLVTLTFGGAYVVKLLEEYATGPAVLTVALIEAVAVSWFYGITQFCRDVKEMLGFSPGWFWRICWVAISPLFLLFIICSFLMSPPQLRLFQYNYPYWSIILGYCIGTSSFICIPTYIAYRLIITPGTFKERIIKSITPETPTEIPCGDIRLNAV

Compound | Emax [1] | Ki [2] | IC50 [3] | Ki [4] | Emax [5] | Ki [6] | IC50 [7] | IC50 [8] | IC50 [9] | Emax [10] | Ki [11]
C1=C(c2c[nH]c3ccccc23)CCN(CCOc2cccc3c2OCCO3)C1 | 0 | 45 nM | 115 nM | 0.17 nM | 21 | 4.7 nM | 222 nM |  |  |  | 
C1=C(c2c[nH]c3ncccc23)CCN(CCOc2cccc3c2OCCO3)C1 | 0 | 276 nM |  |  | 30 | 33 nM |  | 969 nM |  |  | 
C1=C(c2c[nH]c3ccccc23)CCN(CCOc2cccc3[nH]ccc23)C1 | 0 | 41.2 nM | 33 nM | 0.03 nM |  | 0.19 nM |  |  | 115 nM | 7.5 | 21.6 nM
Fc1ccc2c(C3CCN(CCOc4cccc5c4OCCO5)CC3)c[nH]c2c1 | 0 | 128 nM | 920 nM | 4.7 nM | 29.5 | 2.8 nM | 666 nM |  |  |  | 19.6 nM
Fc1ccc2c(C3=CCN(CCOc4cccc5c4OCCO5)CC3)c[nH]c2c1 |  | 19.8 nM |  | 0.15 nM | 53 | 4.1 nM |  |  |  |  | 83.6 nM
C1=C(c2c[nH]c3ccccc23)CCN(CCOc2cccc3ncccc23)C1 | 0 | 93.6 nM | 686 nM | 0.23 nM | 14 | 3.6 nM | 524 nM |  |  |  | 92.6 nM
Fc1ccc2[nH]cc(CC3CCN(CCOc4cccc5c4OCCO5)CC3)c2c1 |  |  |  | 0.01 nM |  |  |  |  |  |  | 
C1=C(c2c[nH]c3ncccc23)CCN(CCOc2cccc3[nH]ccc23)C1 | 0 | 175 nM | 12 nM |  | 7 | 0.9 nM | 38.9 nM |  |  |  | 
C1=C(c2c[nH]c3ncccc23)CCN(CCOc2cccc3ncccc23)C1 | 0 | 387 nM | 90 nM |  | 0 | 78 nM |  |  | 181 nM |  | 
Fc1ccc2[nH]cc(C3=CCN(CCOc4cccc5c4OCCO5)CC3)c2c1 | 0 | 46.9 nM | 1040 nM | 1.17 nM | 11 | 30 nM | 684 nM |  |  |  | 
